# Source: ChEMBL document CHEMBL4359890, “Design, synthesis of oleanolic acid-saccharide conjugates using click chemistry methodology and study of their anti-influenza activity” (Eur J Med Chem, 2019)
# Calls of active or inactive are those of the source. The calls are words filed in the database; no cut-off is given here.
# What was measured:
# [1] = tested on: MDCK; test: Cytotoxicity against dog MDCK cells assessed as reduction in cell viability at 100 uM measured after 40 hrs by Celltiter-Glo assay; format: cell-based, Canis lupus familiaris
# Summary of the method: (§1)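 Uninfected MDCK cells were grown overnight in 96-well plates with 1% FBS. They were then exposed to increasing compound concentrations, or to a single 100 μM screen, for 40 h, and viability was read by CellTiter-Glo. CC50 is the concentration causing 50% death of uninfected cells.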
# [2] = tested on: Influenza A virus; test: Antiviral activity against Influenza A virus A/WSN/33 infected in MDCK cells assessed as reduction in virus-induced cytopathic effect at 100 uM after 40 hrs by Celltiter-Glo assay; format: functional, organism-based
# Summary of the method: (§2)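 This was a single-concentration screen at 100 μM in MDCK cells infected with A/WSN/33 at MOI 0.1. CPE protection was read by CellTiter-Glo after 40 h of incubation. The inhibition rate was expressed relative to 1% DMSO (final) negative control, with oseltamivir phosphate as the positive control. Experiments were run in triplicate.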
# [3] = tested on: Influenza B virus; test: Antiviral activity against Influenza B virus B/Yamagata/16/88(BY) infected in MDCK cells assessed as inhibition of virus-induced cytopathic effect after 40 hrs by Celltiter-Glo assay; format: functional, organism-based
# Summary of the method: (§3)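 MDCK cells were seeded in 96-well plates, left overnight, then infected with influenza virus at MOI 0.1 and treated with the compound. After 40 h, viability was read by CellTiter-Glo luminescence. 1% DMSO (final) served as the negative control and oseltamivir phosphate as the positive control. IC50 is the concentration that inhibits virus-induced CPE by 50%, taken from dose-response curves in replicate independent experiments.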
# [4] = tested on: Influenza B virus; test: Antiviral activity against Influenza B virus B/Sichuan/531/2018(BV) infected in MDCK cells assessed as inhibition of virus-induced cytopathic effect after 40 hrs by Celltiter-Glo assay; format: functional, organism-based; summary of the method: as §3
# [5] = tested on: Influenza A virus; test: Antiviral activity against Influenza A virus A/WSN/33 assessed as inhibition of virus-induced cytopathic effect after 40 hrs by Celltiter-Glo assay; format: functional, organism-based; details: A/WSN/33, 40 h; summary of the method: as §3
# [6] = target: Hemagglutinin (Influenza A virus) (UniProt B4URE7); test: Inhibition of influenza A virus A/WSN/33 HA-mediated chicken erythrocytes hemagglutination pretreated with compound followed by erythrocytes addition measured after 30 mins
# Chain of Hemagglutinin (Influenza A virus) (B4URE7 as listed by the source): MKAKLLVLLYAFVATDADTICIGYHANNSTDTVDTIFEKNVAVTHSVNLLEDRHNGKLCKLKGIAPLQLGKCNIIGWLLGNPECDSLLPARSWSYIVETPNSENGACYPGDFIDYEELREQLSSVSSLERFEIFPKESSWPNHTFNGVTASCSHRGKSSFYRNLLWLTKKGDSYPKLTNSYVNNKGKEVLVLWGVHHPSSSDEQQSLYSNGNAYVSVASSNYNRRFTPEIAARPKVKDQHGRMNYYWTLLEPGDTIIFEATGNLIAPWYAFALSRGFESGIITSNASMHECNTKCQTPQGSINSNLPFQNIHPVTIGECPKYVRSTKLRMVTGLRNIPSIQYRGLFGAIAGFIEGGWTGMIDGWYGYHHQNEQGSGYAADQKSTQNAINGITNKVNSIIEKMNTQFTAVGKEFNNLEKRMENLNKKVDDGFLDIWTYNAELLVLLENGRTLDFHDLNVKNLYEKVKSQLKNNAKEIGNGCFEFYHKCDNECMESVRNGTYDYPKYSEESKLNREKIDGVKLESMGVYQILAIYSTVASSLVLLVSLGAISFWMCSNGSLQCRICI
# Summary of the method: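 Compound was serially diluted 2-fold in saline and mixed with an equal volume of A/WSN/33 (H1N1) virus in V-bottom plates. Freshly prepared chicken red blood cells (1% v/v in saline) were then added. After 30 min at room temperature, erythrocyte aggregation was scored visually. Anti-HA antibody served as the positive control.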
# [7] = Selectivity index, ratio of CC50 for MDCK cells to IC50 for influenza A virus A/WSN/33; format: toxicity; details: dog, read-out: Ratio CC50/IC50
# Summary of the method: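 SI was calculated as CC50 (uninfected MDCK, 40 h CellTiter-Glo) divided by IC50 (50% inhibition of A/WSN/33 replication in MDCK, MOI 0.1, 40 h CellTiter-Glo).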
# [8] = tested on: Influenza B virus; test: Potency index, ratio of OSV-p IC50 to compound IC50 for antiviral activity against Influenza B virus B/Yamagata/16/88(BY); format: functional
# [9] = tested on: Influenza A virus; test: Antiviral activity against Influenza A virus A/Victoria/361/2011(H3N2) infected in MDCK cells assessed as inhibition of virus-induced cytopathic effect after 40 hrs by Celltiter-Glo assay; format: functional, organism-based; summary of the method: as §3
# [10] = tested on: Influenza B virus; test: Antiviral activity against Influenza B virus B/Massachusetts/2/2012(BV) infected in MDCK cells assessed as inhibition of virus-induced cytopathic effect after 40 hrs by Celltiter-Glo assay; format: functional, organism-based; summary of the method: as §3
# [11] = Cytotoxicity against dog MDCK cells assessed as cell viability at 100 uM measured after 40 hrs by Celltiter-Glo assay relative to control; format: cell-based, Canis lupus familiaris; details: read-out: Activity; summary of the method: as §1
# [12] = Cytotoxicity against dog MDCK cells assessed as reduction in cell viability measured after 40 hrs by Celltiter-Glo assay; format: cell-based, Canis lupus familiaris; summary of the method: as §1
# [13] = tested on: Influenza A virus; test: Antiviral activity against Influenza A virus A/WSN/33 infected in MDCK cells assessed as reduction in virus-induced cytopathic effect at 100 uM after 40 hrs by Celltiter-Glo assay relative to control; format: functional; details: A/WSN/33, MDCK; summary of the method: as §2
smiles,measurement,setting,value
CC1(C)CC[C@]2(C(=O)NCc3cn([C@@H]4O[C@H](CO)[C@@H](O[C@H]5O[C@H](CO)[C@@H](O[C@H]6O[C@H](CO)[C@@H](O)[C@H](O)[C@H]6O)[C@H](O)[C@H]5O)[C@H](O)[C@H]4O)nn3)CC[C@]3(C)C(=CC[C@@H]4[C@@]5(C)CC[C@H](O)C(C)(C)[C@@H]5CC[C@]43C)[C@@H]2C1,Activity,[1],Non-Toxic
same,Activity,[2],inactive
CC(=O)O[C@@H]1[C@@H](OC(C)=O)[C@H](C)O[C@@H](n2cc(CNC(=O)[C@]34CCC(C)(C)C[C@H]3C3=CC[C@@H]5[C@@]6(C)CC[C@H](O)C(C)(C)[C@@H]6CC[C@@]5(C)[C@]3(C)CC4)nn2)[C@@H]1OC(C)=O,Activity,[1],Non-Toxic
CC1(C)CC[C@]2(C(=O)NCc3cn([C@@H]4O[C@H](CO)[C@@H](O)[C@H](O)[C@H]4O)nn3)CC[C@]3(C)C(=CC[C@@H]4[C@@]5(C)CC[C@H](O)C(C)(C)[C@@H]5CC[C@]43C)[C@@H]2C1,IC50,[3],5.54 µM
same,IC50,[4],26.1 µM
same,IC50,[5],5.47 µM
same,inhibition,[6],Active
same,Activity,[1],Non-Toxic
same,selectivity ratio,[7],> 18.3
same,Ratio IC50,[8],4
same,IC50,[9],10.4 µM
same,IC50,[10],11.5 µM
same,"viability at 40 h, 100 µM",[11],> 75%
same,CC50 at 40 h,[12],> 100 µM
same,inhibition at 100 µM,[13],> 75%
CC1(C)CC[C@]2(C(=O)NCc3cn([C@@H]4OC[C@H](O)[C@H](O)[C@H]4O)nn3)CC[C@]3(C)C(=CC[C@@H]4[C@@]5(C)CC[C@H](O)C(C)(C)[C@@H]5CC[C@]43C)[C@@H]2C1,IC50,[5],12.9 µM
same,Activity,[1],Non-Toxic
same,selectivity ratio,[7],> 7.73
same,"viability at 40 h, 100 µM",[11],> 75%
same,CC50 at 40 h,[12],> 100 µM
same,inhibition at 100 µM,[13],> 75%
CC(=O)OC[C@H]1O[C@@H](O[C@H]2[C@H](OC(C)=O)[C@@H](OC(C)=O)[C@H](n3cc(CNC(=O)[C@]45CCC(C)(C)C[C@H]4C4=CC[C@@H]6[C@@]7(C)CC[C@H](O)C(C)(C)[C@@H]7CC[C@@]6(C)[C@]4(C)CC5)nn3)O[C@@H]2COC(C)=O)[C@H](OC(C)=O)[C@@H](OC(C)=O)[C@H]1OC(C)=O,Activity,[1],Non-Toxic
CC(=O)OC[C@H]1O[C@@H](n2cc(CNC(=O)[C@]34CCC(C)(C)C[C@H]3C3=CC[C@@H]5[C@@]6(C)CC[C@H](O)C(C)(C)[C@@H]6CC[C@@]5(C)[C@]3(C)CC4)nn2)[C@H](OC(C)=O)[C@@H](OC(C)=O)[C@@H]1O[C@H]1O[C@H](COC(C)=O)[C@@H](OC(C)=O)[C@H](OC(C)=O)[C@H]1OC(C)=O,Activity,[1],Non-Toxic
CC1(C)CC[C@]2(C(=O)NCc3cn([C@H]4O[C@H](CO)[C@@H](O)[C@H](O)[C@@H]4O)nn3)CC[C@]3(C)C(=CC[C@@H]4[C@@]5(C)CC[C@H](O)C(C)(C)[C@@H]5CC[C@]43C)[C@@H]2C1,Activity,[1],Non-Toxic
CC(=O)OC[C@H]1O[C@H](n2cc(CNC(=O)[C@]34CCC(C)(C)C[C@H]3C3=CC[C@@H]5[C@@]6(C)CC[C@H](O)C(C)(C)[C@@H]6CC[C@@]5(C)[C@]3(C)CC4)nn2)[C@@H](OC(C)=O)[C@@H](OC(C)=O)[C@@H]1OC(C)=O,IC50,[5],7.22 µM
same,Activity,[1],Non-Toxic
same,selectivity ratio,[7],> 13.8
same,"viability at 40 h, 100 µM",[11],> 75%
same,CC50 at 40 h,[12],> 100 µM
same,inhibition at 100 µM,[13],> 75%
CC(=O)OC[C@H]1O[C@@H](n2cc(CNC(=O)[C@]34CCC(C)(C)C[C@H]3C3=CC[C@@H]5[C@@]6(C)CC[C@H](O)C(C)(C)[C@@H]6CC[C@@]5(C)[C@]3(C)CC4)nn2)[C@H](OC(C)=O)[C@@H](OC(C)=O)[C@@H]1O[C@@H]1O[C@H](COC(C)=O)[C@@H](OC(C)=O)[C@H](OC(C)=O)[C@H]1OC(C)=O,Activity,[1],Non-Toxic
CC1(C)CC[C@]2(C(=O)NCc3cn([C@@H]4O[C@H](CO)[C@H](O)[C@H](O)[C@H]4O)nn3)CC[C@]3(C)C(=CC[C@@H]4[C@@]5(C)CC[C@H](O)C(C)(C)[C@@H]5CC[C@]43C)[C@@H]2C1,Activity,[1],Non-Toxic
CC1(C)CC[C@]2(C(=O)NCc3cn([C@@H]4OC[C@@H](O)[C@H](O)[C@H]4O)nn3)CC[C@]3(C)C(=CC[C@@H]4[C@@]5(C)CC[C@H](O)C(C)(C)[C@@H]5CC[C@]43C)[C@@H]2C1,Activity,[1],Toxic
same,inhibition at 100 µM,[13],75%
